Source: ChEMBL document CHEMBL1121475, “Inhibitors of indoleethylamine N-methyltransferase. Derivatives of 3-methyl-2-thiazolidinimine. In vitro, in vivo, and metabolic studies” (J Med Chem, 1980)

Columns and labels:
[1] = tested on: Indolethylamine N-methyltransferase (Oryctolagus cuniculus); assay: In vivo evaluation of inhibitory activity against rabbit lung Indoleethylamine-N-methyltransferase at intravenous dose 10 mg/kg *(p<0.02)
[2] = (§1) Dose that causes approximately 50% lethality in mice, when given intravenously; type: ADME, organism-based; conditions: mouse, in vivo, iv
[3] = target: Indolethylamine N-methyltransferase (Homo sapiens) (UniProt O95050); assay: In vitro evaluation of Indoleethylamine-N-methyltransferase in human lung preparations for the ability to inhibit conversion of N-methyltryptamine (NMT) to N,N-dimethyltryptamine (DMT) at dose 25 ug/mL; type: tissue-based
Outline: (§2)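 Human lung INMT was taken from the 50000g supernatant, cut with 40-60% ammonium sulfate, dialysed and purified on Sephadex G-150. The reaction contained 0.007 M N-methyltryptamine stock, S-[methyl-14C]adenosylmethionine and potassium phosphate, pH 7.9, in 0.105 mL, run 90 min at 37 °C. It was stopped with borate at pH 10. [14C]DMT was extracted into isoamyl alcohol and counted by scintillation.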

[4] = (§3) Dose that causes approximately 50% lethality in mice, when given perorally; type: ADME, organism-based; conditions: mouse, in vivo, po
Outline: (§4)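 Mice in groups of one to three were dosed orally. Deaths were scored on day 7 after dosing, and the LD50 was obtained by graphical interpolation.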

[5] = target: Indolethylamine N-methyltransferase (Homo sapiens) (UniProt O95050); assay: In vitro evaluation of Indoleethylamine-N-methyltransferase in human lung preparations for the ability to inhibit conversion of N-methyltryptamine (NMT) to N,N-dimethyltryptamine (DMT) at dose 2.5 ug/mL; type: tissue-based
Outline: as §2

[6] = tested on: Indolethylamine N-methyltransferase (Oryctolagus cuniculus); assay: Compound tested for inhibitory activity against rabbit lung Indoleethylamine-N-methyltransferase at oral dose 25 mg/kg
[7] = Dose that causes approximately 50% lethality in mice, when given intraperitoneally; type: ADME, organism-based; conditions: mouse, in vivo, ip
[8] = tested on: Indolethylamine N-methyltransferase (Oryctolagus cuniculus); assay: In vivo evaluation of specific activity against rabbit lung Indoleethylamine-N-methyltransferase at oral dose of 25 mg/kg
[9] = tested on: Indolethylamine N-methyltransferase (Oryctolagus cuniculus); assay: Compound tested for inhibitory activity against rabbit lung Indoleethylamine-N-methyltransferase at intravenous dose 4 mg/kg *(p<0.008
[10] = tested on: Indolethylamine N-methyltransferase (Oryctolagus cuniculus); assay: In vivo evaluation of specific activity against rabbit lung Indoleethylamine-N-methyltransferase at intravenous dose of 4 mg/kg
[11] = tested on: Indolethylamine N-methyltransferase (Oryctolagus cuniculus); assay: Compound tested for inhibitory activity against rabbit lung Indoleethylamine-N-methyltransferase at oral dose 25 mg/kg *(p<0.026)
[12] = tested on: Indolethylamine N-methyltransferase (Oryctolagus cuniculus); assay: Compound tested for inhibitory activity against rabbit lung Indoleethylamine-N-methyltransferase at intravenous dose 4 mg/kg *(p<0.027)
[13] = tested on: Oryctolagus cuniculus; assay: 10 mg/kg of [14C]- radiolabeled compound was intravenously injected in rabbit, and radioactivity content in urine was estimated at 0-6 h; type: ADME, organism-based; conditions: in vivo, iv
Outline: (§5)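 Male New Zealand white rabbit (825 g), [14C]-labelled drug given intravenously at 10 mg/kg. Urine collected at 6, 24, 48 and 72 h and feces at 24, 48 and 72 h post-dose. Radioactivity is counted and expressed as % of administered dose.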

[14] = tested on: Oryctolagus cuniculus; assay: 25 mg/kg of [14C]- radiolabeled compound was perorally injected in rabbit, and radioactivity content in urine was estimated at 0-6 h; type: ADME, organism-based; conditions: in vivo, po
Outline: (§6)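 Male New Zealand white rabbit (825 g) dosed by gavage at 25 mg/kg. The dosing solution was [14C]-labelled plus unlabelled drug in distilled water, 2 mg free base/mL, specific activity 1183 dpm/μg. Urine collected at 6, 24, 48 and 72 h and feces at 24, 48 and 72 h. Radioactivity is expressed as % of administered dose.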

[15] = tested on: Oryctolagus cuniculus; assay: 10 mg/kg of [14C]- radiolabeled compound was intravenously injected in rabbit, and radioactivity content in urine was estimated at 6-24 h; type: ADME, organism-based; conditions: in vivo, iv
Outline: as §5

[16] = tested on: Oryctolagus cuniculus; assay: 10 mg/kg of [14C]- radiolabeled compound was intravenously […] injected in rabbit, and radioactivity content in feces was estimated (total); type: ADME, organism-based; conditions: in vivo, iv
Outline: as §5

[17] = tested on: Oryctolagus cuniculus; assay: 25 mg/kg of [14C]- radiolabeled compound was orally (gavage) injected in rabbit, and radioactivity content in feces was estimated (total); type: ADME, organism-based; conditions: in vivo, po
Outline: as §6

[18] = tested on: Oryctolagus cuniculus; assay: 10 mg/kg of [14C]- radiolabeled compound was intravenously injected in rabbit, and radioactivity content in urine was estimated at 24-48 h; type: ADME, organism-based; conditions: in vivo, iv
Outline: as §5

[19] = tested on: Mus musculus; assay: as §1; type: functional; conditions: iv
[20] = tested on: Oryctolagus cuniculus; assay: 10 mg/kg of [14C]- radiolabeled compound was intravenously […] injected in rabbit, and radioactivity content in feces was estimated at 24-48 h; type: ADME, organism-based; conditions: in vivo, iv
Outline: as §5

[21] = tested on: Oryctolagus cuniculus; assay: 25 mg/kg of [14C]- radiolabeled compound was perorally injected in rabbit, and radioactivity content in urine was estimated at 24-48 h; type: ADME, organism-based; conditions: in vivo, po
Outline: as §6

[22] = tested on: Oryctolagus cuniculus; assay: 10 mg/kg of [14C]- radiolabeled compound was intravenously […] injected in rabbit, and radioactivity content in feces was estimated at 0-24 h; type: ADME, organism-based; conditions: in vivo, iv
Outline: as §5

[23] = tested on: Oryctolagus cuniculus; assay: 10 mg/kg of [14C]- radiolabeled compound was intravenously injected in rabbit, and radioactivity content in urine was estimated (total); type: ADME, organism-based; conditions: in vivo, iv
Outline: as §5

[24] = tested on: Oryctolagus cuniculus; assay: 25 mg/kg of [14C]- radiolabeled compound was orally (gavage) injected in rabbit, and radioactivity content in feces was estimated at 24-48 h; type: ADME, organism-based; conditions: in vivo, po
Outline: as §6

[25] = tested on: Oryctolagus cuniculus; assay: 25 mg/kg of [14C]- radiolabeled compound was orally (gavage) injected in rabbit, and radioactivity content in feces was estimated at 48-72 h; type: ADME, organism-based; conditions: in vivo, po
Outline: as §6

[26] = tested on: Oryctolagus cuniculus; assay: 10 mg/kg of [14C]- radiolabeled compound was intravenously […] injected in rabbit, and radioactivity content in feces was estimated at 48-72 h; type: ADME, organism-based; conditions: in vivo, iv
Outline: as §5

[27] = tested on: Oryctolagus cuniculus; assay: 25 mg/kg of [14C]- radiolabeled compound was orally (gavage) injected in rabbit, and radioactivity content in feces was estimated at 0-24 h; type: ADME, organism-based; conditions: in vivo, po
Outline: as §6

[28] = tested on: Oryctolagus cuniculus; assay: 25 mg/kg of [14C]- radiolabeled compound was perorally injected in rabbit, and radioactivity content in urine was estimated (total); type: ADME, organism-based; conditions: in vivo, po
Outline: as §6

[29] = tested on: Oryctolagus cuniculus; assay: 25 mg/kg of [14C]- radiolabeled compound was perorally injected in rabbit, and radioactivity content in urine was estimated at 6-24 h; type: ADME, organism-based; conditions: in vivo, po
Outline: as §6

[30] = species: Mus musculus; assay: as §3; type: functional; conditions: po
Outline: as §4

[31] = tested on: Oryctolagus cuniculus; assay: 25 mg/kg of [14C]- radiolabeled compound was perorally injected in rabbit, and radioactivity content in urine was estimated at 48-72 h; type: ADME, organism-based; conditions: in vivo, po
Outline: as §6

[32] = tested on: Oryctolagus cuniculus; assay: 10 mg/kg of [14C]- radiolabeled compound was intravenously injected in rabbit, and radioactivity content in urine was estimated at 48-72 h; type: ADME, organism-based; conditions: in vivo, iv
Outline: as §5

[33] = tested on: Indolethylamine N-methyltransferase (Oryctolagus cuniculus); assay: In vivo evaluation of specific activity against rabbit lung Indoleethylamine-N-methyltransferase at intravenous dose of 4 mg/kgmade acidic to pH 2 with dil. HCl
[34] = tested on: Indolethylamine N-methyltransferase (Oryctolagus cuniculus); assay: Compound tested for inhibitory activity against rabbit lung Indoleethylamine-N-methyltransferase at 4 mg/kg intravenously
[35] = tested on: Indolethylamine N-methyltransferase (Oryctolagus cuniculus); assay: Compound tested for specific activity against rabbit lung Indoleethylamine-N-methyltransferase at intravenous dose of 10 mg/kg
[36] = tested on: Indolethylamine N-methyltransferase (Oryctolagus cuniculus); assay: Compound tested for specific activity against rabbit lung Indoleethylamine-N-methyltransferase at oral dose of 20 mg/kg

Indolethylamine N-methyltransferase (Homo sapiens), sequence (O95050 whole entry): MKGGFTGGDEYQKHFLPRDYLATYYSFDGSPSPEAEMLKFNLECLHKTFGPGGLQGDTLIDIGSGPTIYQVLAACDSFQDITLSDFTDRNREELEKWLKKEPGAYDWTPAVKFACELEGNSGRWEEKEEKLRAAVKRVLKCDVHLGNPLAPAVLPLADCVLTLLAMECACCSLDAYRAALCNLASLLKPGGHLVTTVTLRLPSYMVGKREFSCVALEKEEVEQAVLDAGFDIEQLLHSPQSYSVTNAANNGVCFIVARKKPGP

Row | SMILES | LD50 [2] | inhibition [3] | LD50 [4] | inhibition [5] | Specific activity [8] | also measured
1 | CC(=O)N[C@@H](Cc1ccccc1)C(=O)/N=C1\SCCN1C | – | – | – | – | – | inhibition [1]: 84.7%
2 | CN1CCS/C1=N\C(=O)OC(C)(C)C | 68 mg/kg | 6% | 306 mg/kg | – | – | –
3 | CN1CCS/C1=N\C(=O)CN | 549 mg/kg | 54% | 4670 mg/kg | 11% | – | –
4 | CN1CCS/C1=N\C(=O)/N=C1\SCCN1C | – | 0% | 2000 mg/kg | – | 61200 dpm | inhibition [6]: 31.9%; LD50 [7]: 1140 mg/kg
5 | CC(=O)NC(Cc1ccccc1)C(=O)/N=C1\SCCN1C (configuration not stated) | – | 23% | 173 mg/kg | 8% | 24100 dpm | inhibition [9]: 28.9%; inhibition [6]: 69%; Specific activity [10]: 60000 dpm; LD50 [7]: > 2000 mg/kg
6 | CN1CCS/C1=N\C(=O)c1cccnc1 | 279 mg/kg | 5% | 570 mg/kg | 0% | 18400 dpm | inhibition [11]: 76.2%; inhibition [12]: 37.8%
7 | CC(=O)CC(=O)/N=C1\SCCN1C | – | 51% | – | 24% | – | –
8 | CN1CCSC1=N | – | – | – | – | – | Dose excreted [13]: 46.5%; Dose excreted [14]: 46.4%; Dose excreted [15]: 27.7%; Dose excreted [16]: 4.3%; Dose excreted [17]: 3.9%; Dose excreted [18]: 5.3%; LD50 [19]: 118 mg/kg; Dose excreted [20]: 0.9%; Dose excreted [21]: 2.9%; Dose excreted [22]: 3.1%; Dose excreted [23]: 82.8%; Dose excreted [24]: 0.6%; Dose excreted [25]: 0.1%; Dose excreted [26]: 0.3%; Dose excreted [27]: 3.2%; Dose excreted [28]: 89.7%; Dose excreted [29]: 38.8%; LD50 [30]: 432 mg/kg; Dose excreted [31]: 1.6%; Dose excreted [32]: 3.3%
9 | CN1CCS/C1=N\S(=O)(=O)[O-].[Na+] | > 2.5 mg/kg | – | > 5 mg/kg | – | – | –
10 | CCNC(=O)/N=C1\SCCN1C | 1110 mg/kg | 0% | 203 mg/kg | – | – | –
11 | CC(=O)NCC(=O)/N=C1\SCCN1C | 408 mg/kg | 51% | 936 mg/kg | 24% | 11600 dpm | Specific activity [33]: 33200 dpm; inhibition [34]: 60.6%; inhibition [6]: 84.9%
12 | CN1CCS/C1=N\CNC(=O)c1ccccc1 | 122 mg/kg | – | 534 mg/kg | – | – | –
13 | CN1CCS/C1=N\C(=O)CCC(=O)O | 1280 mg/kg | 20% | > 8 mg/kg | – | – | Specific activity [35]: 36100 dpm; inhibition [35]: 35.8%; Specific activity [36]: 34000 dpm; inhibition [36]: 11.4%
